Test results from ChEMBL document CHEMBL1156843, “3,5-Bis(benzylidene)-1-[4-2-(morpholin-4-yl)ethoxyphenylcarbonyl]-4-piperidone hydrochloride: a lead tumor-specific cytotoxin which induces apoptosis and autophagy” (Bioorg Med Chem Lett, 2010).
Activity calls are given as the source filed them. The rule behind the calls is not given here.

Experiments:
[1] = tested on: HSC-4; assay: Cytotoxicity against human HSC4 cells; format: functional
Summary of the method: (§1)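 Each value is the mean of two independent determinations.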

[2] = tested on: HSC-4; assay: Selectivity index, ratio of CC50 for human normal cells to CC50 for human HSC4 cells; format: functional
Summary of the method: (§2)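 Ratio of the mean CC50 over three normal human lines (HGF gingival fibroblasts, HPC pulp cells, HPLF periodontal ligament fibroblasts) to the CC50 for the given tumor line. Each CC50 is the mean of two independent determinations.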

[3] = tested on: HSC-2; assay: Selectivity index, ratio of CC50 for human normal cells to CC50 for human HSC2 cells; format: functional; summary of the method: as §2
[4] = Cytotoxicity against human HGF cells; format: cell-based
[5] = Cytotoxicity against human HPC cells; format: cell-based
[6] = Cytotoxicity against human HPLF cells; format: cell-based
[7] = tested on: HL-60; assay: Cytotoxicity against human HL60 cells; format: functional; summary of the method: as §1
[8] = tested on: HSC-2; assay: Cytotoxicity against human HSC2 cells; format: functional; summary of the method: as §1
[9] = tested on: HL-60; assay: Selectivity index, ratio of CC50 for human normal cells to CC50 for human HL60 cells; format: functional; summary of the method: as §2
[10] = tested on: HSC-2; assay: Induction of acidic organelles formation in human HSC2 cells at 4 to 8 uM after 6 hrs; format: functional, cell-based
Summary of the method: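 Acidic organelle formation scored in HSC-2 cells after 6 h exposure; reference condition was culture in Hank's balanced salt solution for 1 h.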

[11] = tested on: HT-29; assay: Cell cycle arrest in human HT-29 cells assessed as accumulation at S phase at 5 uM after 48 hrs by flow cytometry; format: functional
Summary of the method: (§3)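 HT29 cells plated and grown 48 h to 50–60% confluency, then exposed to compound for 48 h. Cells trypsinized, PBS-washed, fixed overnight in 70% ethanol at 4 °C. Held 1 h on ice, then DNA content read by flow cytometry.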

[12] = tested on: HL-60; assay: Induction of bell-shaped internucleosomal DNA fragmentation in human HL60 cells at 1 to 2 uM after 7 hrs; format: functional, cell-based
[13] = tested on: HT-29; assay: Cell cycle arrest in human HT-29 cells assessed as accumulation at sub-G1 phase at 5 uM after 48 hrs by flow cytometry; format: functional; summary of the method: as §3
[14] = tested on: HT-29; assay: Cell cycle arrest in human HT-29 cells assessed as accumulation at G2/M phase at 5 uM after 48 hrs by flow cytometry; format: functional; summary of the method: as §3
[15] = tested on: HT-29; assay: Cytotoxicity against human HT-29 cells after 96 hrs by MTT assay; format: functional, cell-based; settings: HT-29, 96 h
Summary of the method: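 HT29 cells (ATCC) kept in DMEM with 10% fetal calf serum under 5% CO2 at 37 °C. Cells detached with trypsin and seeded at 9000 cells/well, then allowed 24 h to attach. Compound added at a range of concentrations; medium-only wells served as controls. After 96 h, proliferation was estimated from MTT reduction read at 540 nm.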

[16] = tested on: HT-29; assay: Cell cycle arrest in human HT-29 cells assessed as accumulation at G1 phase at 5 uM after 48 hrs by flow cytometry; format: functional; summary of the method: as §3
[17] = tested on: HSC-2; assay: Induction of bell-shaped internucleosomal DNA fragmentation in human HSC2 cells at 2 to 32 uM after 7 hrs; format: functional, cell-based

Structure (SMILES)	CC50 [1]	Selectivity Index [2]	Selectivity Index [3]	CC50 [4]	CC50 [5]	CC50 [6]	CC50 [7]	CC50 [8]	Selectivity Index [9]	Activity [10]	Activity [11]	Activity [12]	Activity [13]	Activity [14]	IC50 [15]	Activity [16]	Activity [17]
CCN(CC)CCOc1ccc(C(=O)N2C/C(=C\c3ccccc3)C(=O)/C(=C/c3ccccc3)C2)cc1.Cl	2 µM	3.7	2.4	4.2 µM	12 µM	6 µM	0.61 µM	3.1 µM	12	–	–	–	–	–	–	–	–
CN(C)CCOc1ccc(C(=O)N2C/C(=C\c3ccc(Cl)cc3)C(=O)/C(=C/c3ccc(Cl)cc3)C2)cc1.Cl	1.8 µM	7.1	5.6	23 µM	11 µM	4.3 µM	1.7 µM	2.3 µM	7.5	–	–	–	–	–	–	–	–
Cl.O=C1/C(=C/c2ccc(Cl)cc2)CN(C(=O)c2ccc(OCCN3CCOCC3)cc2)C/C1=C\c1ccc(Cl)cc1	18 µM	>22	>5.5	400 µM	> 400 µM	360 µM	36 µM	71 µM	> 11	–	–	–	–	–	–	–	–
Cl.O=C1/C(=C/c2ccccc2)CN(C(=O)c2ccc(OCCN3CCCCC3)cc2)C/C1=C\c1ccccc1	2.5 µM	3.2	2.7	4.6 µM	12 µM	7.4 µM	1.4 µM	3 µM	5.7	–	–	–	–	–	–	–	–
Cl.O=C1/C(=C/c2ccccc2)CN(C(=O)c2ccc(OCCN3CCOCC3)cc2)C/C1=C\c1ccccc1	2.4 µM	29	29	83 µM	95 µM	30 µM	1.2 µM	2.4 µM	58	Active	25.2%	Active	11.4%	11.1%	3.75 µM	50.5%	inactive
Cc1ccc(/C=C2\CN(C(=O)c3ccc(OCCN4CCOCC4)cc3)C/C(=C\c3ccc(C)cc3)C2=O)cc1.Cl	2 µM	12	15	10 µM	49 µM	12 µM	1.2 µM	1.6 µM	20	–	–	–	–	–	–	–	–
CC[N+](C)(CC)CCOc1ccc(C(=O)N2C/C(=C\c3ccccc3)C(=O)/C(=C/c3ccccc3)C2)cc1.[I-]	82 µM	1.7	1.1	160 µM	170 µM	79 µM	82 µM	130 µM	1.7	–	–	–	–	–	–	–	–
CC[N+](C)(CC)CCOc1ccc(C(=O)N2C/C(=C\c3ccc(Cl)cc3)C(=O)/C(=C/c3ccc(Cl)cc3)C2)cc1.[I-]	220 µM	>1.2	0.7	> 400 µM	> 400 µM	9.4 µM	64 µM	> 400 µM	>4.2	–	–	–	–	–	–	–	–
CN(C)CCOc1ccc(C(=O)N2C/C(=C\c3ccccc3)C(=O)/C(=C/c3ccccc3)C2)cc1.Cl	2.1 µM	4.1	2.2	3.6 µM	13 µM	8.9 µM	1 µM	3.8 µM	8.5	–	–	–	–	–	–	–	–
CN(C)CCOc1ccc(C(=O)N2C/C(=C\c3ccc([N+](=O)[O-])cc3)C(=O)/C(=C/c3ccc([N+](=O)[O-])cc3)C2)cc1.Cl	0.71 µM	8.5	6.5	7 µM	5.2 µM	5.9 µM	0.31 µM	0.93 µM	19	–	–	–	–	–	–	–	–
Cc1ccc(/C=C2\CN(C(=O)c3ccc(OCCN4CCCCC4)cc3)C/C(=C\c3ccc(C)cc3)C2=O)cc1.Cl	4.1 µM	2.2	3	6 µM	15 µM	5.5 µM	2.3 µM	2.9 µM	3.8	–	–	–	–	–	–	–	–
CCN(CC)CCOc1ccc(C(=O)N2C/C(=C\c3ccc([N+](=O)[O-])cc3)C(=O)/C(=C/c3ccc([N+](=O)[O-])cc3)C2)cc1.Cl	–	4.6	5.2	5 µM	4.5 µM	5.9 µM	–	–	20	–	–	–	–	–	–	–	–
CC[N+](C)(CC)CCOc1ccc(C(=O)N2C/C(=C\c3ccc([N+](=O)[O-])cc3)C(=O)/C(=C/c3ccc([N+](=O)[O-])cc3)C2)cc1.[I-]	61 µM	1.3	1.2	93 µM	130 µM	13 µM	29 µM	67 µM	2.7	–	–	–	–	–	–	–	–
Cl.O=C1/C(=C/c2ccc([N+](=O)[O-])cc2)CN(C(=O)c2ccc(OCCN3CCOCC3)cc2)C/C1=C\c1ccc([N+](=O)[O-])cc1	0.74 µM	13	13	12 µM	8.2 µM	9.3 µM	0.35 µM	0.76 µM	28	–	–	–	–	–	–	–	–
Cl.O=C1/C(=C/c2ccc(Cl)cc2)CN(C(=O)c2ccc(OCCN3CCCCC3)cc2)C/C1=C\c1ccc(Cl)cc1	–	>7.9	>3.5	> 400 µM	> 400 µM	340 µM	–	–	>6	–	–	–	–	–	–	–	–
CCN(CC)CCOc1ccc(C(=O)N2C/C(=C\c3ccc(C)cc3)C(=O)/C(=C/c3ccc(C)cc3)C2)cc1.Cl	–	2.5	2.6	3.6 µM	9.3 µM	4.6 µM	–	–	7.3	–	–	–	–	–	–	–	–
Cc1ccc(/C=C2\CN(C(=O)c3ccc(OCCN(C)C)cc3)C/C(=C\c3ccc(C)cc3)C2=O)cc1.Cl	2.1 µM	3	4.4	7.9 µM	7.2 µM	3.4 µM	0.85 µM	1.4 µM	7.3	–	–	–	–	–	–	–	–
CC[N+](C)(CC)CCOc1ccc(C(=O)N2C/C(=C\c3ccc(C)cc3)C(=O)/C(=C/c3ccc(C)cc3)C2)cc1.[I-]	17 µM	1.4	1.4	34 µM	29 µM	8.3 µM	16 µM	17 µM	1.5	–	–	–	–	–	–	–	–
N[C@@H](Cc1ccc(N(CCCl)CCCl)cc1)C(=O)O	–	>2.5	>5.7	> 200 µM	> 200 µM	> 200 µM	–	–	>33	–	–	–	–	–	–	–	–
Cl.O=C1/C(=C/c2ccc([N+](=O)[O-])cc2)CN(C(=O)c2ccc(OCCN3CCCCC3)cc2)C/C1=C\c1ccc([N+](=O)[O-])cc1	0.9 µM	6.2	6.5	8 µM	3.9 µM	4.9 µM	0.29 µM	0.86 µM	19	–	–	–	–	–	–	–	–
CCN(CC)CCOc1ccc(C(=O)N2C/C(=C\c3ccc(Cl)cc3)C(=O)/C(=C/c3ccc(Cl)cc3)C2)cc1.Cl	–	>10	>2.1	230 µM	> 400 µM	> 400 µM	–	–	>7.5	–	–	–	–	–	–	–	–
